Legend:
[1] = tested on: p38; experiment: Phospho-p38 in RAW cells with MKP-1 siRNA or control siRNA; assay type: cell-based, mouse
Procedure, shortened: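 RAW cells stably transfected with vectors encoding hairpin siRNA against MKP-1 nucleotides 67–85 or 743–761, or a control sequence, with separate clones isolated. Knockdown was confirmed by MKP-1 immunoblot. Clones were treated with LPS and TSA, and lysates were immunoblotted for NOS2 and MAPK family members, including phospho-p38.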

[2] = tested on: COX-2 and CXCL2; experiment: Liver COX-2 and CXCL2 expression by RT-PCR; assay type: in vivo, mouse; settings: 4 h after LPS, n = 2
Procedure, shortened: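 Mice were dosed with TSA each day from day −2 and challenged with LPS on day 0. Liver RNA was harvested 4 h after LPS. RT-PCR was run for TNF-α and IL-1β, or for COX-2 and CXCL2, with two mice per group.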

[3] = tested on: p38; experiment: Phosphorylation of p38 by immunoblot in RAW cells; assay type: cell-based, mouse; settings: RAW cells pretreated 30 ng/ml TSA 1 h, 100 ng/ml LPS 30 min
Procedure, shortened: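 RAW 264.7 cells (DME, 10% FBS) pretreated with TSA 30 ng/ml for 1 h, then LPS 100 ng/ml for 30 min. Whole-cell lysates were immunoblotted with antibodies to phosphorylated and total forms of the MAPK in question.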

[4] = tested on: MKP-1-ERα and ERK1; experiment: MKP-1-ERα/ERK1 interaction by co-immunoprecipitation in HeLa cells; assay type: cell-based; settings: His6-ERK1, LPS and TSA 1 h
Procedure, shortened: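 HeLa cells in DME with 10% FBS were co-transfected by Lipofectamine 2000 with MKP-1(WT)-ERα or MKP-1(K57R)-ERα plus His6-ERK1. Fusion expression was induced with 200 nM 4-hydroxytamoxifen, then cells were treated with LPS and TSA for 1 h. Lysates were immunoprecipitated and immunoblotted with anti-ERα (MKP-1 tag) and anti-His6 (ERK1 tag).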

[5] = tested on: NF-κB pathway; experiment: LPS activation of the NF-κB pathway; assay type: cell-based; settings: Fig. S2
[6] = tested on: MKP-1; experiment: MKP-1 acetylation, [3H]sodium acetate labelled RAW cells; assay type: cell-based, mouse; settings: [3H]sodium acetate 1 h, TSA 0.5 h, 100 ng/ml LPS 0–3 h
Procedure, shortened: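 RAW 264.7 cells metabolically labelled with [3H]sodium acetate for 1 h, plus TSA for 0.5 h, then LPS 100 ng/ml for 0–3 h. Lysates were immunoprecipitated with anti-MKP-1 and resolved by SDS-PAGE. Acetylation was detected by autoradiography; MKP-1 was immunoblotted as loading control.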

[7] = tested on: MKP-1 and p38; experiment: MKP-1/p38 association by co-immunoprecipitation in RAW cells; assay type: cell-based, mouse; settings: co-IP
Procedure, shortened: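 RAW 264.7 cells were treated with LPS and/or TSA for 1 h. Lysates were immunoprecipitated with anti-p38 or anti-MKP-1, and precipitates were immunoblotted reciprocally for MKP-1 or p38. The experiment was repeated twice.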

[8] = tested on: TNF-α; experiment: TNF-α in media of primary macrophages by ELISA; assay type: cell-based, mouse; settings: TSA and LPS, 4 h, n = 2 ± SD
Procedure, shortened: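 Primary peritoneal macrophages collected by PBS lavage from resting WT or MKP-1−/− mice, not thioglycolate-elicited; the mice were on a C57BL/6J background. Cells stimulated with TSA, LPS or both. After 4 h, TNF-α and IL-1β in the media were measured by ELISA; n = 2, mean ± SD.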

[9] = tested on: Elk-1; experiment: Phosphorylation of Elk-1 by immunoblot in RAW cells; assay type: cell-based, mouse; settings: TSA 30 ng/ml 1 h and/or LPS 100 ng/ml 30 min
Procedure, shortened: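 RAW 264.7 cells grown in DME with 10% FBS were pretreated with TSA 30 ng/ml for 1 h, then given LPS 100 ng/ml for 30 min. Lysates were immunoblotted with phospho-specific antibodies to MAPK cascade members (phospho-MKK3/6, phospho-Elk-1).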

[10] = tested on: phospho-p38; assay type: cell-based; settings: MKP-1 immunoprecipitated from RAW cells treated with LPS and TSA 4 h
Procedure, shortened: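 RAW 264.7 cells grown in DME with 10% FBS were treated with LPS plus TSA, or with control, for 4 h. Endogenous MKP-1 was immunoprecipitated from the lysates and incubated with recombinant phospho-p38 or phospho-ERK1. Remaining phosphorylation was detected by immunoblotting with phospho-p38 or phospho-ERK antibodies. The amount of phospho-substrate added was shown as an input lane.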

[11] = tested on: NOS2; experiment: NOS2 protein levels by immunoblot in RAW cells; assay type: cell-based, mouse; settings: RAW cells
Procedure, shortened: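 RAW 264.7 cells were handled in two ways. For agonist response, cells were exposed to the TLR agonists PGN, poly(I:C), LPS or E. coli for 16 h, with or without TSA. For TSA dose-response, cells were pretreated with increasing TSA for 1 h, then given LPS 100 ng/ml for 6 h, with ERα as the blot control. In both, lysates were immunoblotted for NOS2.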

[12] = tested on: TNF-α; experiment: Serum TNF-α by ELISA in LPS-treated mice; assay type: in vivo, mouse; settings: TSA daily from day −2, LPS day 0, serum 2 h after LPS, n = 2 ± SD

## CC(/C=C/C(=O)NO)=C\[C@@H](C)C(=O)c1ccc(N(C)C)cc1 [TSA, trichostatin A]
[1]; RAW cells expressing control hairpin RNA, LPS and TSA
  LPS-induced phospho-p38, control siRNA cells: limits this increase
[1]; RAW cells with siRNA of MKP-1, LPS and TSA
  effect of TSA on phospho-p38, MKP-1 siRNA cells: siRNA of MKP-1 blocks the effect of TSA
[2]
  COX-2 expression in liver: slightly increases
  CXCL2 expression in liver: slightly increases
[3]
  LPS-induced phosphorylation of p38: decreases phosphorylation of p38
[4]
  interaction of ERK1 and MKP-1 (WT vs mutant K57R): increases the interaction of ERK1 and WT, but not mutant, MKP-1 in cells
[5]
  LPS activation of the NF-κB pathway: does not affect LPS activation of the NF-κB pathway
  LPS-triggered IκBα degradation: slightly increases
  LPS-triggered p65 nuclear translocation: slightly increases
  NF-κB transactivation of the NOS2 promoter: slightly increases
  κB-binding activity: slightly increases
[6]
  MKP-1 acetylation: increases MKP-1 acetylation
[7]; LPS and TSA 1 h
  association between p38 and MKP-1: increases the association between p38 and MKP-1 in cells
[7]; TSA without LPS
  interaction between MKP-1 and p38, TSA alone: increases the interaction between MKP-1 and p38, even in the absence of LPS
[8]
  suppression of TNF-α, MKP-1−/− macrophages: 27%
  suppression of TNF-α, WT macrophages: 87%
[9]
  phosphorylation of Elk-1: decreases phosphorylation of p38 and Elk-1
[10]
  removal of phosphate from recombinant phospho-p38 by MKP-1: enhances the ability of MKP-1 to remove phosphate groups from recombinant phospho-p38
[11]; TLR agonist 16 h, effect of TSA
  NOS2 expression activated by TLR agonists (LPS, E. coli, PGN, dsRNA): inhibits expression of NOS2 activated by each of these four TLR activators
[11]; TSA pretreatment 1 h, LPS 6 h
  NOS2 steady-state protein levels: decreases NOS2 steady-state protein levels
[12]
  decrease of serum TNF-α, MKP-1−/− mice: 22%

From article PMC2413043 (The Journal of Experimental Medicine, 2008)
